Among the data in ChEMBL document CHEMBL1800018, “Discovery of a series of imidazo[4,5-b]pyridines with dual activity at angiotensin II type 1 receptor and peroxisome proliferator-activated receptor-γ” (J Med Chem, 2011) are Activity, Ki and AUC values, retold here.

Activity calls are given as the source filed them. The rule behind the calls is not given here.

Data set [1] relates to Rattus norvegicus. The data set can be described thus: Antihypertensive activity in po dosed SHR rat assessed as decrease in arterial blood pressure administered as single dose. Type of data set: functional, organism-based. As to conditions: Artery. The method in brief: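 SHR carried aortic radiotelemetry transmitters implanted under Telazol anesthesia and recovered for at least 1 week. Rats were randomized by 2 h baseline mean BP. Each received vehicle by oral gavage on Day 0 and a single drug dose (0.3–10 mg/kg) on Day 1, with BP followed 20 h each day. The change was taken as Day 1 minus Day 0, n = 8/group.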

Data set [2] relates to Rattus norvegicus. Kind of data set: Antidiabetic activity in ZDF rat assessed as blood glucose level at 10 mg/kg, po QD for 40 days (reference value: 771+/-60 mg/dL). It counts as functional.
The test system of data set [3] is Rattus norvegicus. The data set can be described thus: Antidiabetic activity in ZDF rat assessed as triglyceride level at 30 mg/kg, po QD for 40 days (reference value: 618+/-52 mg/dL). It counts as functional.
Data set [4] addresses T1, Type-1 angiotensin II receptor (Homo sapiens, UniProt P30556).
T1 sequence (P30556 whole entry): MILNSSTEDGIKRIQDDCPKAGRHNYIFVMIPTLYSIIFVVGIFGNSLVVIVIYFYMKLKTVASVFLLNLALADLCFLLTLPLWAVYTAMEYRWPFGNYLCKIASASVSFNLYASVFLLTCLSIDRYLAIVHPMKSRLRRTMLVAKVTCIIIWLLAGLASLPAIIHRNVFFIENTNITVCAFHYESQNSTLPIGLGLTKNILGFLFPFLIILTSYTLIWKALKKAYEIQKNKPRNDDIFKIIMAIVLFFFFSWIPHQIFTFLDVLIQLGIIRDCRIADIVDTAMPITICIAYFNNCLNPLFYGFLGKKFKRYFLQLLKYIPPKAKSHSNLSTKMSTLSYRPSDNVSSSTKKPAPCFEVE
Kind of data set: Binding affinity to human Angiotensin receptor 1. In short, it runs like this:
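Competition radioligand binding on human recombinant AT1 receptors, displacing [¹²⁵I]Tyr⁴-Sar¹,Ile⁸-angiotensin II.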

Data set [5] concerns Rattus norvegicus. The data set can be described thus: Antidiabetic activity in ZDF rat assessed as triglyceride level at 1 mg/kg, po QD for 40 days (reference value: 618+/-52 mg/dL). Type of data set: functional.
A short description of data set [6]: AUC in ZDF rat at 100 mg/kg, po. It counts as ADME, organism-based. On the set-up: dose 100 mg/kg, route oral. Conditions: plasma. The method in brief: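 Male ZDF rats; satellite animals outside the efficacy groups were given oral doses of 3, 10 or 100 mg/kg. Plasma Cmax and AUC were calculated from these animals.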
Data set [7] in a line: AUC in rat at 5 mg/kg, po. As to conditions: plasma. Type of data set: ADME, organism-based. The arrangement: dose 5 mg/kg, route oral.

As to `CCc1nc2c(C)cc(CC(C)C)nc2n1[C@H]1CCc2cc(-c3ccccc3-c3nnn[nH]3)ccc21`, in the data set with Rattus norvegicus [1], the outcome was Active. For the same molecule, the Activity in the data set with Rattus norvegicus [2] was 159 mg/dL; with Rattus norvegicus [3], 288 mg/dL; in the data set on Rattus norvegicus [5] it was 725 mg/dL. In data set [4], this molecule yielded a Ki of 690 pM. For the same molecule, the AUC in data set [6] was found to be 2600 µg·h/mL; in data set [7], 4.95 µg·h/mL.

As a reminder, the Ki is the equilibrium dissociation constant of an inhibitor or competing ligand from its target. In general, AUC refers to the area under the concentration-time curve, a measure of exposure.
